In ChEMBL document CHEMBL1121666, “Synthesis and serotonin-like activity of 2-amino-5,8-dimethoxy-6-methyl-1,2-dihydronaphthalene” (J Med Chem, 1981) one finds Incidence and pKa data, which are given here for 3 compounds.

Data set [1] relates to Rattus norvegicus. Nature of the data set: Compound was evaluated for the incidence of serotonin syndrome […] by intraperitoneal administration at the dose 4 mg/kg; 1/3. Format: functional. A digest of the protocol: (§1)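 Male Sprague–Dawley rats (200–300 g) were given the racemic hydrochloride salts intraperitoneally at 1–16 mg/kg, following the Sloviter protocol. A rat was scored positive only when forepaw padding, splayed hindlimbs, and head weaving or tremor were all present. Incidence is reported as responders/rats dosed, with […] rats per dose.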

In data set [2] the test system is Rattus norvegicus. Nature of the data set: Compound was evaluated for the incidence of serotonin syndrome […] by intraperitoneal administration at the dose 2 mg/kg; 0/3. Type of data set: functional. Summed up: as §1
Data set [3] can be described thus: Acid dissociation constant was determined. Format: ADME.
Data set [4] relates to Rattus norvegicus. Nature of the data set: Compound was evaluated for the incidence of serotonin syndrome […] by intraperitoneal administration at the dose 8 mg/kg; 0/3. Type of data set: functional. Summed up: as §1
The subject of data set [5] is Rattus norvegicus. As to the kind of experiment: Compound was evaluated for the incidence of serotonin syndrome […] by intraperitoneal administration at the dose 16 mg/kg; 2/3. Format: functional. Summed up:
as §1

Data set [6] deals with Rattus norvegicus. As to the kind of experiment: Compound was evaluated for the incidence of serotonin syndrome […] by intraperitoneal administration at the dose 8 mg/kg; 3/8. Format: functional.
Data set [7] has as its system Rattus norvegicus. Nature of the data set: Compound was evaluated for the incidence of serotonin syndrome […] by intraperitoneal administration at the dose 16 mg/kg; 3/3. Type of data set: functional. Summed up:
as §1

For data set [8], the system named is Rattus norvegicus. Nature of the data set: Compound was evaluated for the incidence of serotonin syndrome […] by intraperitoneal administration at the dose 4 mg/kg; 0/8. Format: functional.

Turning to `COc1cc(C)c(OC)c2c1CC(N)C=C2.Cl` (stereo not given), the Incidence in data set [1] is 1; in data set [2], 0; in data set [4] it was 0; in data set [5], 2. Moreover, the pKa in data set [3] came to 8.93.
With `COc1cc(C)c(OC)c2c1CC(N)CC2.Cl` (stereo not given), the Incidence was 3 in data set [6], 3 in data set [7], 0 in data set [2] and 0 in data set [8].
Regarding `COc1cc(C2CC2N)c(OC)cc1C` (stereo not given), the pKa in data set [3] was found to be 8.11.
